ChEMBL document CHEMBL1140702, “New celecoxib derivatives as anti-inflammatory agents” (J Med Chem, 2008)

Legend:
Rattus norvegicus [1] = assay: Antiinflammatory activity in Wistar rat assessed as inhibition of carrageenan-induced paw edema at 10 mg/kg, po after 6 hrs relative to celecoxib; format: functional; conditions: for inhibition in vivo at 10 mg/kg: Rattus norvegicus, Wistar, po, 6 h
Method in brief: (§1)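 Male Wistar rats (140–150 g; n = 6–12/group) given 50 µL of 1% carrageenan subcutaneously into the right hind paw subplantar region. Oral test doses. Edema is the pre- versus post-treatment volume difference (mL), read by water-displacement plethysmometer.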

Rattus norvegicus [2] = assay: Antiinflammatory activity in Wistar rat assessed as inhibition of carrageenan-induced paw edema at 10 mg/kg, po after 4 hrs relative to celecoxib; format: functional; conditions: for inhibition in vivo at 10 mg/kg: Rattus norvegicus, Wistar, po, 4 h; method in brief: as §1
Rattus norvegicus [3] = assay: Antiinflammatory activity in Wistar rat assessed as inhibition of carrageenan-induced paw edema at 10 mg/kg, po after 7 hrs relative to celecoxib; format: functional; conditions: for inhibition in vivo at 10 mg/kg: Rattus norvegicus, Wistar, po, 7 h; method in brief: as §1
Rattus norvegicus [4] = assay: Inhibition of ethanol-induced gastric mucosal damage in Wistar rat at 15 mg/kg, po; format: functional; conditions: Gastric mucosa
Method in brief: (§2)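 After 24 h fasting, male Wistar rats (140–160 g; n = 10) received oral 0.5 mL acidified ethanol (98% ethanol in 200 mmol/l HCl), with oral test doses and methylcellulose vehicle. Stomachs removed 1 h later and scored blind on a 0–4 scale. Lesion index = lesion number × severity. % inhibition calculated against control lesion index.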

Rattus norvegicus [5] = assay: Inhibition of ethanol-induced gastric mucosal damage in Wistar rat at 60 mg/kg, po; format: functional; conditions: Gastric mucosa; method in brief: as §2
Rattus norvegicus [6] = assay: Antiinflammatory activity in Wistar rat assessed as inhibition of carrageenan-induced paw edema
Rattus norvegicus [7] = assay: Analgesic activity in chronic model Wistar rat assessed as reversal of carrageenan-induced hind paw edema at 30 mg/kg, po after 120 mins by mechanical hyperalgesia test relative to celecoxib; format: functional
Method in brief: (§3)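 Randall-Selitto test: male Wistar rats (140–190 g; n = 8–12/group), carrageenan injected subcutaneously in the subplantar right hind paw. Basal paw-withdrawal pressure threshold (g) measured before carrageenan, then after oral dosing at 30, 60, 120 and 180 min. Maximal threshold reduction develops 2–3 h post-injection. Analgesia expressed as % reversal of hyperalgesia.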

Rattus norvegicus [8] = assay: Antiinflammatory activity in Wistar rat assessed as inhibition of carrageenan-induced paw edema after 4 hrs; format: functional
Rattus norvegicus [9] = assay: Analgesic activity in chronic model Wistar rat assessed as reversal of carrageenan-induced hind paw edema at 10 mg/kg, po after 60 mins by mechanical hyperalgesia test relative to celecoxib; format: functional; method in brief: as §3
Rattus norvegicus [10] = assay: Analgesic activity in acute model Wistar rat assessed as reversal of carrageenan-induced hind paw edema at 30 mg/kg, po after 180 mins by mechanical hyperalgesia test relative to celecoxib; format: functional; method in brief: as §3
Rattus norvegicus [11] = assay: Analgesic activity in acute model Wistar rat assessed as reversal of carrageenan-induced hind paw edema at 10 mg/kg, po after 180 mins by mechanical hyperalgesia test relative to celecoxib; format: functional; method in brief: as §3
Rattus norvegicus [12] = assay: Analgesic activity in chronic model Wistar rat assessed as reversal of carrageenan-induced hind paw edema at 10 mg/kg, po after 120 mins by mechanical hyperalgesia test relative to celecoxib; format: functional; method in brief: as §3
Rattus norvegicus [13] = assay: Analgesic activity in acute model Wistar rat assessed as reversal of carrageenan-induced hind paw edema at 10 mg/kg, po after 120 mins by mechanical hyperalgesia test relative to celecoxib; format: functional; method in brief: as §3
Rattus norvegicus [14] = assay: Analgesic activity in acute model Wistar rat assessed as reversal of carrageenan-induced hind paw edema at 10 mg/kg, po after 60 mins by mechanical hyperalgesia test relative to celecoxib; format: functional; method in brief: as §3
Rattus norvegicus [15] = assay: Analgesic activity in chronic model Wistar rat assessed as reversal of carrageenan-induced hind paw edema at 30 mg/kg, po after 180 mins by mechanical hyperalgesia test relative to celecoxib; format: functional; method in brief: as §3
Rattus norvegicus [16] = assay: Analgesic activity in chronic model Wistar rat assessed as reversal of carrageenan-induced hind paw edema at 30 mg/kg, po after 30 mins by mechanical hyperalgesia test relative to celecoxib; format: functional; method in brief: as §3
Rattus norvegicus [17] = assay: Increase in body weight in acetic acid-induced chronic gastric ulcer Wistar rat at 30 mg/kg, po; format: functional, Stomach
Method in brief: (§4)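 Chronic ulcer (Okabe method): under ether anesthesia, male Wistar rats (150–170 g) had 0.05 mL 20% acetic acid injected into the submucosa of the anterior glandular stomach wall via laparotomy. Oral dosing with methylcellulose vehicle control. Killed after 12 days. Ulcer area taken as length × width (mm²); body-weight change recorded.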

Rattus norvegicus [18] = assay: Inhibition of ethanol-induced gastric mucosal damage in Wistar rat assessed as ulcer index at 15 mg/kg, po; format: functional, Gastric mucosa; method in brief: as §2
Rattus norvegicus [19] = assay: Analgesic activity in acute model Wistar rat assessed as reversal of carrageenan-induced hind paw edema at 30 mg/kg, po after 120 mins by mechanical hyperalgesia test relative to celecoxib; format: functional; method in brief: as §3
Rattus norvegicus [20] = assay: Inhibition of ethanol-induced gastric mucosal damage in Wistar rat assessed as ulcer index at 60 mg/kg, po; format: functional, Gastric mucosa; method in brief: as §2
Rattus norvegicus [21] = assay: Effect on acetic acid-induced chronic gastric ulcer Wistar rat assessed as area of ulcer at 30 mg/kg, po; format: functional, Stomach; method in brief: as §4
Rattus norvegicus [22] = assay: Analgesic activity in chronic model Wistar rat assessed as reversal of carrageenan-induced hind paw edema at 10 mg/kg, po after 30 mins by mechanical hyperalgesia test relative to celecoxib; format: functional; method in brief: as §3
Rattus norvegicus [23] = assay: Inhibition of ethanol-induced gastric mucosal damage in Wistar rat assessed as ulcer index at 30 mg/kg, po; format: functional, Gastric mucosa; method in brief: as §2
Rattus norvegicus [24] = assay: Analgesic activity in acute model Wistar rat assessed as reversal of carrageenan-induced hind paw edema at 30 mg/kg, po after 60 mins by mechanical hyperalgesia test relative to celecoxib; format: functional; method in brief: as §3
Rattus norvegicus [25] = assay: Inhibition of ethanol-induced gastric mucosal damage in Wistar rat at 30 mg/kg, po; format: functional; conditions: Gastric mucosa; method in brief: as §2
Rattus norvegicus [26] = assay: Analgesic activity in chronic model Wistar rat assessed as reversal of carrageenan-induced hind paw edema at 30 mg/kg, po after 60 mins by mechanical hyperalgesia test relative to celecoxib; format: functional; method in brief: as §3
Rattus norvegicus [27] = assay: Analgesic activity in chronic model Wistar rat assessed as reversal of carrageenan-induced hind paw edema at 10 mg/kg, po after 180 mins by mechanical hyperalgesia test relative to celecoxib; format: functional; method in brief: as §3
Rattus norvegicus [28] = assay: Effect on acetic acid-induced chronic gastric ulcer Wistar rat assessed as area of ulcer at 2.0 mg/kg, po; format: functional, Stomach; method in brief: as §4
Rattus norvegicus [29] = assay: Increase in body weight in acetic acid-induced chronic gastric ulcer Wistar rat at 2.0 mg/kg, po; format: functional, Stomach; method in brief: as §4

## Cc1ccc(-c2cc(C(F)(F)F)nn2-c2ccc(S(=O)(=O)NOCCC(=O)[O-])cc2)cc1.[Na+]
Rattus norvegicus [1]
  Inhibition: 33.9%
Rattus norvegicus [2]
  inhibition in vivo at 10 mg/kg: 32%
Rattus norvegicus [3]
  Inhibition: 24.9%

## Cc1ccc(-c2cc(C(F)(F)F)nn2-c2ccc(S(=O)(=O)NOCC(=O)O)cc2)cc1 [listing 1 of 2 here]
Rattus norvegicus [1]
  Inhibition: 21.3%
Rattus norvegicus [2]
  Inhibition: 13.1%
Rattus norvegicus [3]
  Inhibition: 17.1%

## CCOC(=O)CONS(=O)(=O)c1ccc(-n2nc(C(F)(F)F)cc2-c2ccc(C)cc2)cc1
Rattus norvegicus [1]
  inhibition in vivo at 10 mg/kg: 23.1%
Rattus norvegicus [2]
  inhibition in vivo at 10 mg/kg: 13.3%
Rattus norvegicus [3]
  inhibition in vivo at 10 mg/kg: 20.6%

## Cc1ccc(-c2cc(C(F)(F)F)nn2-c2ccc(S(=O)(=O)NO[C@@H](C)C(=O)O)cc2)cc1
Rattus norvegicus [1]
  inhibition in vivo at 10 mg/kg: -9.3%
Rattus norvegicus [2]
  inhibition in vivo at 10 mg/kg: 0.9%
Rattus norvegicus [3]
  inhibition in vivo at 10 mg/kg: -6.3%

## Cc1ccc(-c2cc(C(F)(F)F)nn2-c2ccc(S(=O)(=O)NO[C@H](C)C(=O)O)cc2)cc1
Rattus norvegicus [1]
  inhibition in vivo at 10 mg/kg: 15.3%
Rattus norvegicus [2]
  inhibition in vivo at 10 mg/kg: 18.4%
Rattus norvegicus [3]
  inhibition in vivo at 10 mg/kg: 6.7%

## Cc1ccc(-c2cc(C(F)(F)F)nn2-c2ccc(S(=O)(=O)NOCCC(=O)O)cc2)cc1
Rattus norvegicus [1]
  Inhibition: 12.8%
Rattus norvegicus [2]
  Inhibition: 23.6%
Rattus norvegicus [3]
  Inhibition: 11.9%

## Cc1ccc(-c2cc(C(F)(F)F)nn2-c2ccc(S(=O)(=O)NOCC(=O)O)cc2)cc1 [listing 2 of 2 here]
Rattus norvegicus [1]
  inhibition in vivo at 10 mg/kg: 33.2%
Rattus norvegicus [2]
  inhibition in vivo at 10 mg/kg: 26%
Rattus norvegicus [3]
  inhibition in vivo at 10 mg/kg: 24.7%

## CCOC(=O)C(C)ONS(=O)(=O)c1ccc(-n2nc(C(F)(F)F)cc2-c2ccc(C)cc2)cc1 (racemic)
Rattus norvegicus [1]
  inhibition in vivo at 10 mg/kg: 15.7%
Rattus norvegicus [2]
  inhibition in vivo at 10 mg/kg: 23.5%
Rattus norvegicus [3]
  inhibition in vivo at 10 mg/kg: 7.3%

## Cc1ccc(-c2cc(C(F)(F)F)nn2-c2ccc(S(=O)(=O)NOC(C)C(=O)O)cc2)cc1 (racemic; 16)
Rattus norvegicus [4]
  inhibition in vivo at 15 mg/kg: 35%
Rattus norvegicus [1]
  Inhibition: 31.1%
Rattus norvegicus [5]
  inhibition in vivo at 60 mg/kg: 76%
Rattus norvegicus [6]
  ED30: 8.4 mg/kg
Rattus norvegicus [7]
  Activity: 34%
Rattus norvegicus [2]
  Inhibition: 41%
Rattus norvegicus [8]
  ED30: 5.7 mg/kg
Rattus norvegicus [9]
  Activity: 22%
Rattus norvegicus [3]
  Inhibition: 17.9%
Rattus norvegicus [10]
  Activity: 35%
Rattus norvegicus [11]
  Activity: 15%
Rattus norvegicus [12]
  Activity: 28%
Rattus norvegicus [13]
  Activity: 30%
Rattus norvegicus [14]
  Activity: 24%
Rattus norvegicus [15]
  Activity: 19%
Rattus norvegicus [16]
  Activity: 42%
Rattus norvegicus [17]
  Activity: 43 g
Rattus norvegicus [18]
  UI: 43
Rattus norvegicus [19]
  Activity: 59%
Rattus norvegicus [20]
  UI: 15.8
Rattus norvegicus [21]
  Activity: 2.4 mm2
Rattus norvegicus [22]
  Activity: 23%
Rattus norvegicus [23]
  UI: 35
Rattus norvegicus [24]
  Activity: 89%
Rattus norvegicus [25]
  inhibition in vivo at 30 mg/kg: 43%
Rattus norvegicus [26]
  Activity: 54%
Rattus norvegicus [27]
  Activity: 20%

## Cc1ccc(-c2cc(C(F)(F)F)nn2-c2ccc(S(=O)(=O)NOC(C)C(=O)O)cc2)cc1 (racemic; 21)
Rattus norvegicus [1]
  inhibition in vivo at 10 mg/kg: 21.8%
Rattus norvegicus [2]
  inhibition in vivo at 10 mg/kg: 38.4%
Rattus norvegicus [3]
  inhibition in vivo at 10 mg/kg: 16.2%

## Cc1ccc(-c2cc(C(F)(F)F)nn2-c2ccc(S(N)(=O)=O)cc2)cc1 [CELECOXIB]
Rattus norvegicus [4]
  inhibition in vivo at 15 mg/kg: 18%
Rattus norvegicus [1]
  inhibition in vivo at 10 mg/kg: 18.6%
Rattus norvegicus [5]
  inhibition in vivo at 60 mg/kg: 55%
Rattus norvegicus [6]
  ED30: > 30 mg/kg
Rattus norvegicus [7]
  Activity: 34%
Rattus norvegicus [2]
  inhibition in vivo at 10 mg/kg: 24.2%
Rattus norvegicus [8]
  ED30: 23 mg/kg
Rattus norvegicus [9]
  Activity: 17%
Rattus norvegicus [3]
  inhibition in vivo at 10 mg/kg: 12.3%
Rattus norvegicus [10]
  Activity: 0%
Rattus norvegicus [11]
  Activity: 0%
Rattus norvegicus [12]
  Activity: 0%
Rattus norvegicus [13]
  Activity: 0%
Rattus norvegicus [14]
  Activity: 0%
Rattus norvegicus [15]
  Activity: 26%
Rattus norvegicus [16]
  Activity: 54%
Rattus norvegicus [17]
  Activity: 32 g
Rattus norvegicus [18]
  UI: 80.6
Rattus norvegicus [19]
  Activity: 3%
Rattus norvegicus [20]
  UI: 44.4
Rattus norvegicus [21]
  Activity: 8.2 mm2
Rattus norvegicus [22]
  Activity: 24%
Rattus norvegicus [23]
  UI: 49.4
Rattus norvegicus [24]
  Activity: 24%
Rattus norvegicus [25]
  inhibition in vivo at 30 mg/kg: 19%
Rattus norvegicus [26]
  Activity: 34%
Rattus norvegicus [27]
  Activity: 0%

## COc1ccc2c(c1)c(CC(=O)O)c(C)n2C(=O)c1ccc(Cl)cc1 [INDOMETHACIN]
Rattus norvegicus [28]
  Activity: 39 mm2
Rattus norvegicus [29]
  Activity: 2 g
